Source: ChEMBL document CHEMBL1158043, “Allergy-preventive phenolic glycosides from Populus sieboldii” (J Nat Prod, 2006)
The source made the active and inactive calls. The rule behind the calls is not given here.

Key:
[1] = test system: Mus musculus; test: Allergy preventing effect in hen egg […]-sensitized ddY mouse assessed as inhibition blood flow decrease in tail artery at 20 mg/kg, po relative to control; format: functional, organism-based; design: dose 20 mg/kg
Outline: (§1)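 Male ddY mice, 5 weeks old, sensitized s.c. with 50 µg HEL in complete Freund's adjuvant on day 0. Compound given orally at 20 mg/kg on days 0, 3, 6 and 9, 1 h before measurement. After 10 min prewarming at 37 °C, tail subcutaneous blood flow was read by non-contact laser Doppler for 10 min daily over 9 days without anesthesia. Values are % of each mouse's normal flow, mean ± SE, n = 5, compared with HEL-sensitized controls.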

[2] = test system: Platelet; test: Inhibition of platelet aggregation in hen egg […]-sensitized ddY mouse blood after 9 days; format: functional, tissue-based
Outline: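 Mice were HEL-sensitized and dosed orally at 20 mg/kg as in the blood-flow assay. On day 9, whole blood was drawn under diethyl ether anesthesia, anticoagulated with 3.8% sodium citrate and held 30 min at room temperature. Aggregation was induced with 8 µM ADP and measured by screen filtration pressure on a whole-blood aggregometer. Read-out is cohesion rate, mean ± SE, n = 5.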

[3] = test system: Mus musculus; test: Allergy preventing effect in hen egg […]-sensitized ddY mouse assessed as inhibition of blood flow decrease in tail artery at 20 mg/kg, po after 6 days relative to control; format: functional, organism-based; design: dose 20 mg/kg; outline: as §1
[4] = test system: Mus musculus; test: Allergy preventing effect in hen egg […]-sensitized ddY mouse assessed as inhibition of blood flow decrease in tail artery at 20 mg/kg, po after 7 days relative to control; format: functional, organism-based; design: dose 20 mg/kg; outline: as §1
[5] = test system: Mus musculus; test: Allergy preventing effect in hen egg […]-sensitized ddY mouse assessed as inhibition of blood flow decrease in tail artery at 20 mg/kg, po after 5 days relative to control; format: functional, organism-based; design: dose 20 mg/kg; outline: as §1

| Structure (SMILES) | Activity [1] | Activity [2] | Activity [3] | Activity [4] | Activity [5] |
| --- | --- | --- | --- | --- | --- |
| CC(=O)OC[C@H]1O[C@@H](Oc2cc(COC(=O)c3ccccc3)ccc2O)[C@H](O)[C@@H](O)[C@@H]1O | Active | Active | – | – | – |
| O=C(OCc1ccc(O)c(O[C@@H]2O[C@H](CO)[C@@H](O)[C@H](O)[C@H]2O)c1)c1ccccc1 | Active | Active | – | – | – |
| COc1cc(O)c(C(=O)/C=C/c2ccc(O)cc2)c(O[C@@H]2O[C@H](CO)[C@@H](O)[C@H](O)[C@H]2O)c1 | – | Active | Active | Active | – |
| COc1cc(O[C@@H]2O[C@H](CO)[C@@H](O)[C@H](O)[C@H]2O)c2c(c1)O[C@H](c1ccc(O)cc1)CC2=O | – | inactive | Active | Active | – |
| OCc1ccccc1O[C@@H]1O[C@H](CO)[C@@H](O)[C@H](O)[C@H]1O | – | – | – | – | Active |
